Results from ChEMBL document CHEMBL3526038, “The role of a basolateral transporter in rosuvastatin transport and its interplay with apical breast cancer resistance protein in polarized cell monolayer systems” (Drug Metab Dispos, 2012).
Each block holds one compound with its values, some of them ahead of it.

Key:
[1] = Cmax in healthy human at 20 mg, po; settings: in vivo
[2] = Cellular uptake in human Caco2 cells after 30 mins by Michaelis-Menten equation analysis; format: ADME, cell-based, Caco-2
Procedure, shortened: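 Caco-2 monolayers (21-28 days). Rosuvastatin at various concentrations was dosed basolaterally in HBSSg pH 7.4 and incubated 30 min at 37°C. Apical samples and ice-cold-washed, acetonitrile-lysed cells were analysed by LC-MS/MS. Total uptake was fitted by nonlinear regression to saturable plus nonsaturable components to give Km; mean ± S.D., n = 3.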

[3] = Oral bioavailability in human at 40 mg; format: ADME, organism-based; settings: in vivo
Homo sapiens = experiment: Total clearance in human at 40 mg, po; format: ADME, organism-based; settings: in vivo
[4] = Apparent permeability from apical to basolateral side of human Caco2 cells at 2 uM after 60 to 120 mins; format: ADME, cell-based; settings: Caco-2
Procedure, shortened: (§1)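 Monolayers on collagen-coated polycarbonate Transwells (0.4 μm pores), seeded at 60,000 cells/cm². Caco-2 were used at 21-28 days (TEER > 450 Ω·cm²); BCRP-MDCK at 7-11 days (TEER > 1200 Ω·cm²), stably expressing human ABCG2 R482 under neomycin selection. Rosuvastatin 2 μM in HBSSg pH 7.4 was dosed apically or basolaterally at 37°C. Samples were taken at 60 and 120 min for LC-MS/MS. Papp was determined; ER = Papp B-to-A / Papp A-to-B; triplicate.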

[5] = Apparent permeability from basolateral to apical side of human Caco2 cells at 2 uM after 60 to 120 mins; format: ADME, cell-based; settings: Caco-2; procedure, shortened: as §1
[6] = Efflux ratio of apparent permeability from basolateral to apical over apical to basolateral side of human Caco2 cells at 2 uM after 60 to 120 mins; format: ADME, cell-based; settings: Caco-2; procedure, shortened: as §1
[7] = Apparent permeability from apical to basolateral side of MDCK cells at 2 uM after 60 to 120 mins; format: ADME, cell-based, Canis lupus familiaris; settings: dog; procedure, shortened: as §1
[8] = Apparent permeability from basolateral to apical side of MDCK cells at 2 uM after 60 to 120 mins; format: ADME, cell-based, Canis lupus familiaris; settings: dog; procedure, shortened: as §1
[9] = Efflux ratio of apparent permeability from basolateral to apical over apical to basolateral side of MDCK cells at 2 uM after 60 to 120 mins; format: ADME, cell-based, Canis lupus familiaris; settings: dog; procedure, shortened: as §1
BCRP [10] = experiment: Apparent permeability from apical to basolateral side of MDCK cells overexpressing BCRP at 2 uM after 60 to 120 mins; format: ADME, cell-based, Canis lupus familiaris; settings: dog; procedure, shortened: as §1
BCRP [11] = experiment: Apparent permeability from basolateral to apical side of MDCK cells overexpressing BCRP at 2 uM after 60 to 120 mins; format: ADME, cell-based, Canis lupus familiaris; settings: dog; procedure, shortened: as §1
BCRP [12] = experiment: Efflux ratio of apparent permeability from basolateral to apical over apical to basolateral side of MDCK cells overexpressing BCRP at 2 uM after 60 to 120 mins; format: ADME, cell-based, Canis lupus familiaris; settings: dog; procedure, shortened: as §1
[13] = Partition coefficient, pKa of the compound; format: physicochemical; settings: octanol/water
[14] = Activity at OSTalpha/OSTbeta in human Caco2 cells assessed as drug transport from basolateral to apical side at 2 uM in presence of chenodoxycholate relative to control; format: ADME, cell-based; settings: caco-2, 2 µM
[15] = Activity at OSTalpha/OSTbeta in human Caco2 cells assessed as drug transport from basolateral to apical side at 2 uM in presence of lithocholate acid relative to control; format: ADME, cell-based; settings: caco-2, 2 µM
[16] = Activity at OSTalpha/OSTbeta in human Caco2 cells assessed as drug transport from basolateral to apical side at 2 uM in presence of taurocholate relative to control; format: ADME, cell-based; settings: caco-2, 2 µM
[17] = Activity at OSTalpha/OSTbeta in human Caco2 cells assessed as drug transport from basolateral to apical side at 2 uM in presence of taurolithocholate relative to control; format: ADME, cell-based; settings: caco-2, 2 µM
[18] = Activity at OSTalpha/OSTbeta in human Caco2 cells assessed as drug transport from basolateral to apical side at 2 uM in presence of dehydroepiandrosterone sulfate relative to control; format: ADME, cell-based; settings: caco-2, 2 µM
[19] = Activity at OSTalpha/OSTbeta in human Caco2 cells assessed as drug transport from basolateral to apical side at 2 uM in presence of digoxin relative to control; format: ADME, cell-based; settings: caco-2, 2 µM
[20] = Activity at OSTalpha/OSTbeta in human Caco2 cells assessed as drug transport from basolateral to apical side at 2 uM in presence of estrone 3-sulfate relative to control; format: ADME, cell-based; settings: caco-2, 2 µM
[21] = Activity at OSTalpha/OSTbeta in human Caco2 cells assessed as drug transport from basolateral to apical side at 2 uM in presence of spironolactone relative to control; format: ADME, cell-based; settings: caco-2, 2 µM
[22] = Activity at OSTalpha/OSTbeta in human Caco2 cells assessed as drug transport from basolateral to apical side at 2 uM in presence of bromosulfophthalein relative to control; format: ADME, cell-based; settings: caco-2, 2 µM
[23] = Activity at OSTalpha/OSTbeta in human Caco2 cells assessed as drug transport from basolateral to apical side at 2 uM in presence of indomethacin relative to control; format: ADME, cell-based; settings: caco-2, 2 µM
[24] = Activity at OSTalpha/OSTbeta in human Caco2 cells assessed as drug transport from basolateral to apical side at 2 uM in presence of probenecid relative to control; format: ADME, cell-based; settings: caco-2, 2 µM
[25] = Activity at OSTalpha/OSTbeta in human Caco2 cells assessed as drug transport from basolateral to apical side at 2 uM in presence of rifamycin relative to control; format: ADME, cell-based; settings: caco-2, 2 µM
[26] = Activity at OSTalpha/OSTbeta in human Caco2 cells assessed as drug transport from apical to basolateral side at 50 uM in presence of 10 uM taurolithocholate relative to control; format: ADME, cell-based; settings: caco-2, 50 µM
Procedure, shortened: (§2)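 Caco-2 monolayers (21-28 days, TEER > 450 Ω·cm²). Rosuvastatin 50 μM was dosed apically with 10 μM atenolol as a low-permeability marker, in HBSSg/MES at pH 5.5. Basolateral buffer was HBSSg/HEPES pH 7.4, with or without tauroolithocholate (10, 50 or 100 μM). Incubated at 37°C. Basolateral samples were taken at 15, 30 and 60 min and measured by LC-MS/MS. Efflux was normalised to BCA protein and expressed as % control; triplicate.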

[27] = Activity at OSTalpha/OSTbeta in human Caco2 cells assessed as drug transport from apical to basolateral side at 50 uM in presence of 50 uM taurolithocholate relative to control; format: ADME, cell-based; settings: caco-2, 50 µM; procedure, shortened: as §2
[28] = Activity at OSTalpha/OSTbeta in human Caco2 cells assessed as drug transport from apical to basolateral side at 50 uM in presence of 100 uM taurolithocholate relative to control; format: ADME, cell-based; settings: caco-2, 50 µM; procedure, shortened: as §2

Cmax [1]: 6 nM
Km at 0.5 h ([2]; human, Caco-2 cells): 4.21 µM
Jmax ([2]; human, caco-2, 0.5 h): 24.64 pmol/min/mg
bioavailability [3]: 20%
CL (Homo sapiens): 70%
Papp A→B at 2 µM [4]: 0.25 ×10⁻⁶ cm/s
Papp B→A at 2 µM [5]: 20.7 ×10⁻⁶ cm/s
efflux ratio at 2 µM [6]: 83.2
Papp A→B at 2 µM [7]: 0.43 ×10⁻⁶ cm/s
Papp B→A at 2 µM [8]: 0.49 ×10⁻⁶ cm/s
efflux ratio at 2 µM [9]: 1.1
Papp A→B at 2 µM (BCRP [10]): 0.28 ×10⁻⁶ cm/s
Papp B→A at 2 µM (BCRP [11]): 1.63 ×10⁻⁶ cm/s
efflux ratio at 2 µM (BCRP [12]): 5.8
pKa [13]: 4.2
Drug transport [14]: 27.9%
Drug transport [15]: 42.6%
Drug transport [16]: 29.1%
Drug transport [17]: 30.1%
Drug transport [18]: 38.1%
Drug transport [19]: 43.9%
Drug transport [20]: 28.7%
Drug transport [21]: 35.1%
Drug transport [22]: 23.5%
Drug transport [23]: 32.7%
Drug transport [24]: 73.8%
Drug transport [25]: 21.4%
Drug transport [26]: 338%
Drug transport [27]: 436%
Drug transport [28]: 359%
SMILES: CC(C)c1nc(N(C)S(C)(=O)=O)nc(-c2ccc(F)cc2)c1/C=C/[C@@H](O)C[C@@H](O)CC(=O)[O-].CC(C)c1nc(N(C)S(C)(=O)=O)nc(-c2ccc(F)cc2)c1/C=C/[C@@H](O)C[C@@H](O)CC(=O)[O-].[Ca+2] [ROSUVASTATIN CALCIUM]
Kd ([2]; caco-2): 0.9985 µL/min/mg

Papp A→B at 2 µM [4]: 3.92 ×10⁻⁶ cm/s
Papp B→A at 2 µM [5]: 41.1 ×10⁻⁶ cm/s
efflux ratio at 2 µM [6]: 10.5
Papp A→B at 2 µM [7]: 4.32 ×10⁻⁶ cm/s
Papp B→A at 2 µM [8]: 13.6 ×10⁻⁶ cm/s
efflux ratio at 2 µM [9]: 3.1
Papp A→B at 2 µM (BCRP [10]): 1.31 ×10⁻⁶ cm/s
Papp B→A at 2 µM (BCRP [11]): 45.1 ×10⁻⁶ cm/s
efflux ratio at 2 µM (BCRP [12]): 34.5
SMILES: COc1cc2nc(N3CCN(C(=O)c4ccco4)CC3)nc(N)c2cc1OC [PRAZOSIN]
